Compounds with a hit are over-represented: about 4.6% of the library has one in this group of screens.
NALP1 inh = NALP1 inflammasome inhibitors in reconstituted yeast, colorimetric, S. cerevisiae, triplicate retest. 280,000 compounds, 0.61% hits. inhibition, % at 10 µM. S. cerevisiae NALP1/ASC/caspase-1 growth, X-gal OD620, 72 h. AID 2071, 2009; in the data active means inhibition mostly above about 24%, no sharp cut-off; inactive means mostly below about 32%
DSG3 Ab inh = inhibitors of pemphigus antibody binding to DSG3, primary screen, biochemical, bead-based, flow cytometry, scFv-GFP; Desmoglein-3 (Homo sapiens), P32926; DSG3-coupled beads, scFv-anti-DSG3-GFP binding; active compounds read low; binding (percent of control), % at 10 µM; 310,000 compounds, 0.48% hits; AID 588358, 2011;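 active means binding more than 3 SD below its plate's average and above zero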;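 further: hits lower antibody fragment binding to DSG3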
PolyA inh = polyadenylation inhibitors in yeast reporter cells, primary screen, luminescence, S. cerevisiae; activity score, % at 12 µM; S. cerevisiae SKY197-pL101 polyadenylation reporter, beta-gal luminescence; efflux-impaired pdr1/pdr3 knockout yeast; score 100 = 6 SD above DMSO; AID 1875, 2009; 300,000 compounds, 0.02% hits;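 active means lowest replicate activity score at least 50, where 100 means six control SD above control mean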;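 further: yeast exposed to compound for 9 h at 30 °C; higher score means more reporter readthrough which indicates perturbed polyadenylation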
ALR inh = inhibitors of human ALR sulfhydryl oxidase, primary screen, biochemical, H2O2 detection, HRP-luminol luminescence, single point; FAD-linked sulfhydryl oxidase ALR (Homo sapiens), P55789; purified ALR, DTT oxidation; inhibition, % (test concentration not listed); 290,000 compounds, 3.8% hits; AID 485317, 2010;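 active means mean replicate inhibition above about 79%, with every replicate also reaching it, limit read from the data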
Target sequence (P55789 whole entry, looked up): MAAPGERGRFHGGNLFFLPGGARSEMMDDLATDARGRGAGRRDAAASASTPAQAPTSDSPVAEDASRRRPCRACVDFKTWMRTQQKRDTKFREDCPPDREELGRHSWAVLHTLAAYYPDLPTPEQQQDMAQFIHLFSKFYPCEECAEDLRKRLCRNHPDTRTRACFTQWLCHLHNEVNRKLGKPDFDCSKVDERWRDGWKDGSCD
Arr AP2 block = inhibitors of beta-arrestin/AP2 binding, primary screen, biochemical, GPCR trafficking, flow cytometry. beta-arrestin 1 C-terminal peptide binding to AP2 beta2-adaptin appendage (human). FITC-arrestin peptide / GST-AP2 beads; AP2 beta2 appendage carries R879A mutation. inhibition, % at 10 µM. 340,000 compounds, 0.31% hits. AID 504490, 2011;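 active means inhibition above a set limit, near 3 SD of compounds lacking own fluorescence, cut at about 54% in these data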;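 further: plate controls were DMSO wells for no effect and 5 µM unlabelled arrestin peptide for full effect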
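Assay system: GST-AP2 R879A bound to glutathione beads, E. coli-expressed; Medium: PBS with 0.05% Tween 20 and 0.1% BSA; Also added: fluorescein-tagged arrestin peptide at 50 nM final; Timing: 12 min plus 1 h, RT; Measured by: flow cytometry, FL1 (488/535 nm); Evaluation: percent drop in bead-associated FITC signal.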
NALP3 yeast inh = NALP3 inflammasome inhibitors in reconstituted yeast, primary screen, luminescence, uHTS | 330,000 compounds, 0.39% hits | inhibition, % at 10 µM | AID 2825, 2010 | Yeast reconstituted NLRP3/ASC/caspase-1, beta-gal luminescence, 24 h;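 active means inhibition of 50% or more; inactive means inhibition below 50%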;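 further: plate controls were induced DMSO wells for no effect and uninduced yeast grown without galactose for full effect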
The depositor's hits bear a star; · = not tested or not shown.

SMILES	NALP1 inh	DSG3 Ab inh	PolyA inh	ALR inh	Arr AP2 block	NALP3 yeast inh
CCN(CC)C(=N)/C(C#N)=N/Nc1ccc(C)cc1	24	102	14	99*	7	20
CCN(CC)c1ccc(C(=O)N/N=C(\C)c2ccc(O)cc2)cc1	24	·	35	94*	5	7
Nc1ccc(N2CCCC2)c(S(=O)(=O)Nc2cccc(C(F)(F)F)c2)c1	·	95	·	18	32	-4
CCc1c(C)nc2ncnn2c1Nc1ccc(C(C)=O)cc1	-2	105	1	-27	9	-1
CCOC(=O)/C(C#N)=C/c1ccc(OC(=O)c2ccccn2)cc1	30	115	-21	98*	22	·
COc1ccc(-c2nc(CS(=O)CC(=O)NCc3ccco3)c(C)o2)cc1OC (configuration not stated)	-9	112	-7	98*	-1	-4
O=C(COC(=O)C1CCN(S(=O)(=O)c2ccccc2)CC1)NCCc1ccccc1	·	·	·	·	7	7
OC(CSc1c(Cl)cccc1Cl)CN1CCN(c2ccccc2F)CC1 (configuration not stated)	60*	99	7	2	2	22
CCSc1nnc(NC(=O)CSc2sc3c(O)cc(=O)[nH]c3c2C#N)s1	-1	·	9	70	9	17
O=C(CSC1=NCCN1)Nc1ccccc1[N+](=O)[O-]	12	112	2	99*	5	1
O=C(CNC(=O)c1ccc(Cl)cc1)OCCCOC(=O)CNC(=O)c1ccc(Cl)cc1	16	100	10	2	-5	8
Cc1cccc(C(=O)Nc2sc3c(c2C(=O)O)CCC3)c1	21	89	4	57	23	-10
O=C(Nc1ccccc1)Nc1ccc(O)c2ccccc12	·	103	-11	87*	-14	22
Cc1ccc(NC(=O)CSc2nc(=O)n(CCCN3CCOCC3)c3c2CCCC3)cc1	·	99	-9	98*	30	17
O=C(c1ccccc1)C1CN(c2ccccc2)CC1c1ccc(Cl)cc1 (configuration not stated)	22	105	-9	-4	11	18
c1ccc(CSC2=NCCCN2)cc1	-3	99	-12	-13	-3	5
COc1ccc(CNC(=O)CS(=O)Cc2nc(-c3ccccc3C)oc2C)cc1 (configuration not stated)	-11	87	-12	99*	11	16
Cc1cccc(N2CCN(C(=O)c3ccc(NC4=NC5CS(=O)(=O)CC5S4)cc3)CC2C)c1 (configuration not stated)	-10	·	-9	72	-9	11
O=C(Nc1nnc(C2CC2)o1)c1ccc(S(=O)(=O)N2CCCc3ccccc32)cc1	-4	98	-6	96*	-10	5
CC(NC(=O)C1CC1)C(c1cccs1)N1CCN(c2ccccc2)CC1 (configuration not stated)	12	102	7	99*	-4	6
C#CCNc1c2c(nc3ncnn13)CC(C)CC2 (configuration not stated)	·	98	-7	0	-2	2
COc1ccc(OC)c(CCNC(=O)CS(=O)(=O)Cc2nc(-c3ccc(C)cc3)oc2C)c1	5	110	-1	-8	12	-1
O=C1CSC(c2ccccc2)N1c1ccc(F)cc1F (configuration not stated)	2	102	-5	-8	35	-5
COc1ccc(NC(=O)Nc2ccc(CC(=O)O)cc2)cc1	10	95	4	-10	12	23
CC(C(=O)N1CCN(c2ccccc2)CC1)c1ccc([N+](=O)[O-])cc1 (configuration not stated)	6	116	13	·	15	18
SMILES	NALP1 inh	DSG3 Ab inh	PolyA inh	ALR inh	Arr AP2 block	NALP3 yeast inh
O=C(NCC(=O)N1CCN(c2ccccc2F)CC1)c1ccc(Br)o1	·	99	-1	7	10	16
Cc1ccc(N(Cc2cc(=O)[nH]c3ccccc23)C(=O)CCl)c(C)c1	7	99	17	55	14	-5
CC1Cc2ccccc2N1C(=O)Cn1cc(C(F)(F)F)ccc1=O (configuration not stated)	·	96	·	·	·	·
O=C(CCCN1C(=O)S/C(=C/C=C/c2ccccc2)C1=O)Nc1ccc(C(=O)O)cc1	-2	108	24	·	-1	10
O=C(CCN1C(=O)c2ccccc2S1(=O)=O)N1CCN(c2ccccc2)CC1	-12	105	-7	88*	2	33
COC(=O)c1sc(-c2ccc(C(C)(C)C)cc2)cc1NC(=O)CSCC(=O)O	·	·	-10	98*	-2	-3
Nn1c(SCc2cccc3ccccc23)nnc1-c1ccco1	-13	92	7	99*	7	18
CCOC(=O)N/N=C/c1cn(Cc2ccc(Cl)cc2)c2ccccc12	26	-28*	2	-4	1	9
C/C(=N\NC(=O)c1ccc(O)cc1)c1ccc2c(c1)Nc1ccccc1S2	23	95	-11	99*	-2	29
CN(C)c1ccc(N=Nc2ccc3ncccc3c2)cc1	·	94	·	·	2	·
Cc1ccc(/C=N/n2c(-c3ccco3)n[nH]c2=S)cc1	-1	·	-8	63	-15	23
COc1ccc(/C=N/NC(=O)OC(C)(C)C)cc1OC	30	·	0	95*	10	8
Nc1ccc(NC(=O)NC2CCCCC2)cc1	-9	113	4	99*	-17	18
CCCCn1c(N)c(N(CC(C)C)C(=O)CCN2C(=O)C3CC=CCC3C2=O)c(=O)[nH]c1=O (configuration not stated)	·	100	·	·	·	·
O=C1/C(=C/c2cccs2)SC(=S)N1c1ccccc1	-10	96	-3	·	8	9
Cc1ccsc1C(=O)OCC(=O)NCc1ccc2c(c1)OCO2	18	52*	-1	0	8	2
COc1ccc(-c2nnc(SCC(=O)NC(=O)Cc3ccccc3)n2C)cc1	·	109	·	4	11	19
Cc1cccc(N2CCN(C(=O)C3CCCN(S(=O)(=O)c4cnc[nH]4)C3)CC2C)c1 (configuration not stated)	-78	100	15	99*	3	8
COc1cc(C2C(C#N)=C(N)N(c3ccc(F)cc3)C3=C2S(=O)(=O)CC3)ccc1O (configuration not stated)	-3	114	7	88*	5	6
